Autophagy mod = autophagy modulators in MEF cells, primary screen, imaging, high-content, MEF GFP-LC3; MEF GFP-LC3 puncta imaging; test concentration mostly 10 µM; 0.98% of 190,000 active; calls only at 10 µM (by protocol);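 active = percentage of spot-positive cells more than 3 SD above its plate mean, without a fluorescence outlier flag or 80% toxicity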
ROMK mod = ROMK potassium channel modulators, primary screen, cell-based, thallium flux, MLSMR library. AID 1918, 2009. ATP-sensitive inward rectifier potassium channel 1 (Homo sapiens), P48048. B-score at 10 µM. Tet-inducible ROMK, thallium flux fluorescence; actives lie on both sides. 2% of 130,000 active;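 active = signal ratio slope over the read window, or its plate-corrected B-score, at least 3 SD from the plate mean, either direction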;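 also: B-score of the F/F0 ratio slope over 7 to 12 s after thallium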
Target sequence (P48048 whole entry, looked up): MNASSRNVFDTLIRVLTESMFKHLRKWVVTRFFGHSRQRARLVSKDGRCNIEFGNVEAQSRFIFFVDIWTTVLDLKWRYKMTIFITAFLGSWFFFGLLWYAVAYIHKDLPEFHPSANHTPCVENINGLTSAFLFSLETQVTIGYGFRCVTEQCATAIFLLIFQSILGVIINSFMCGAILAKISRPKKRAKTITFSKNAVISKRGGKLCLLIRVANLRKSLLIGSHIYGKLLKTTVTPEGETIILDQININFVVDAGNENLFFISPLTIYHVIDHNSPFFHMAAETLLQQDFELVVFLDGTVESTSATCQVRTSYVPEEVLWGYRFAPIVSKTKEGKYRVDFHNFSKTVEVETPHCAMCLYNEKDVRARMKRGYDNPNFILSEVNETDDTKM
Dynein transport = inhibitors of GR-EGFP nuclear translocation, primary screen, dynein cargo transport inhibitor project, imaging, high-content, 3617.4 mouse cells | z-score, hits read low | 0.47% of 220,000 active | test concentration mostly 20 µM; stimulated with dexamethasone, 1 µM; active compounds read low | AID 1381, 2008;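 active = plate z-score of nuclear minus cytoplasmic receptor signal below a set negative limit, without overly bright fluorescence or cell loss, cut at about -3.5 in these data, passing the limit was not always enough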;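 also: z-score of nuclear minus cytoplasmic ring GR-EGFP intensity difference per well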
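medium = tetracycline-free induction medium containing charcoal-stripped FBS | probe or stimulus = dexamethasone, 1.0 µM final | timing = 48 h induction, then 1 h compound, then 30 min agonist, 37 °C | detection = automated 10x imaging of fixed Hoechst-stained cells | read-out basis = nuclear versus cytoplasmic GR-EGFP signal, averaged per well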
Redox H2O2 prof = compounds producing H2O2 with reducing agent – biochemical, NIH compound library profiling, artefact control for MLSCN library redox annotation, primary screen; DTT-dependent redox cycling H2O2, phenol red/HRP absorbance; 100% = 100 µM peroxide control, 0% = buffer; activation, % at 10 µM; 0.03% of 200,000 active; AID 878, 2007;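 active = activation of at least 50% relative to the plate's high and low controls in the primary single-dose screen; inactive = activation below 50%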;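 also: compound incubated with DTT at 0.8 mM final as the reducing agent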
KCC2 mod = KCC2 cotransporter modulators, thallium flux, primary screen, cell-based, HEK293 KCC2, FluoZin-2 fluorescence, MLSMR; KCC2 cells, thallium flux FluoZin-2 fluorescence; B-score of Tl+ flux slope (higher = more flux/activation; lower = inhibition) at 10 µM; 2.2% of 190,000 active; AID 1456, 2008;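 active = thallium flux slope and its plate-corrected score both differing from the plate sample mean at a set confidence after two filtering rounds, in either direction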;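 also: slope of fluorescence scaled to starting intensity during 10 to 20 s after thallium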
Hits are given with their value; – = inactive; · = no result given; + = active, no number. The list is not random: actives were taken first. Their share in the collection is about 4.1%.

SMILES	Autophagy mod	ROMK mod	Dynein transport	Redox H2O2 prof	KCC2 mod
CS(=O)(=O)c1nc(-c2cccs2)cc(C(F)(F)F)n1	+	-4.3	–	–	·
COc1ccc(CCNC(=O)c2ccccc2SC)cc1	–	–	–	–	–
COc1ccc(C2/C=C\CN(CC(C)(C)C)CC(=O)N2Cc2ccc(F)cc2)cc1 (stereo unspecified)	·	·	–	·	–
Cc1cc(=O)[nH]c(N/N=C/C2=C(N3CCOCC3)C(=C\c3ccc(Cl)cc3)/CC2)n1	+	·	–	–	–
S=C(N/N=C/c1ccccc1)N1CCOCC1	–	·	–	–	16
COc1cccc(CN2CCN(Cc3cc(OC)c(OC)cc3[N+](=O)[O-])CC2)c1	–	–	–	–	–
C=CCn1c(C)csc1=Nc1ccccc1C	–	–	–	–	–
CCC(CC)C(=O)Nc1cccc(C(=O)Nc2ccc(S(=O)(=O)Nc3ccc(C)cc3)cc2)c1	–	·	–	–	·
Cc1cc(O)c(-c2cc(O)c(C)cc2O)cc1O	·	·	-6	·	–
S=c1nc(-c2ccccc2)[nH]n1-c1ccccc1	–	6.1	–	–	53
O=C(CSCc1ccc(Br)cc1)N=Nc1c(O)[nH]c2ccccc12	–	·	–	–	10
COc1ccc2cc(C(c3nnnn3Cc3ccccc3)N3CCCCCC3)c(=O)[nH]c2c1 (stereo unspecified)	–	·	–	–	–
O=C(NC1CCCCC1)C(c1ccccc1)N(Cc1ccc2c(c1)OCO2)C(=O)c1cnsn1 (stereo unspecified)	–	-2.4	–	–	–
COc1ccc(N2Cc3ccccc3C2=NC(=O)c2cncc(Br)c2)cc1	–	–	–	–	–
O=C(c1cccc2cccc(O)c12)N1CCCCC1	+	·	–	–	–
COc1ccccc1NC(=O)NCc1nc(-c2ccc(C(F)(F)F)cc2)no1	·	–	–	·	–
O=C1c2nc3cc(-c4ccco4)[nH]n3c(=O)c2CN1Cc1ccccc1	·	–	–	·	–
Cc1ccc(NC(=S)N(CCCN2CCOCC2)Cc2cccnc2)cc1C	–	–	–	–	–
O=C(Nc1cc(C(F)(F)F)ccc1-n1cnc2ccccc21)c1ccccc1	–	·	–	–	–
C=CCN(C(=O)C1=NN(C2CCS(=O)(=O)C2)C(=O)CC1)c1nc(-c2ccc([N+](=O)[O-])cc2)cs1 (stereo unspecified)	+	–	–	–	–
Cc1ccc(NC(=S)N(CCCN2CCN(C)CC2)Cc2cccs2)cc1C	+	–	–	–	–
Cc1nn(-c2ccccc2)c(Cl)c1C(=O)NCC(C)C	–	·	–	–	–
Cc1ccc(OCCCCn2c(CO)nc3ccccc32)cc1	–	·	–	–	–
Cc1ccc2nc3sc(-c4nnc(-c5ccccc5[N+](=O)[O-])o4)c(N)c3cc2c1	+	·	–	–	·
CC1CCCN(S(=O)(=O)c2ccc(C(=O)Nc3nnc(-c4ccccc4Cl)o3)cc2)C1 (stereo unspecified)	–	·	–	–	21
SMILES	Autophagy mod	ROMK mod	Dynein transport	Redox H2O2 prof	KCC2 mod
O=C1C(c2ccnc3ccccc23)=C(O)c2ccccc21	+	–	–	–	–
COC(=O)/C(=C1/Oc2cc(C)oc(=O)c2S1)C(F)(F)F	+	–	–	–	–
CCCOC(=O)CC1C(=O)NCCN1C(=O)OC(C)(C)C (stereo unspecified)	–	–	–	–	–
COc1ccc(CN2C(=O)c3ccccc3C2C(=O)NCc2cccnc2)c(OC)c1 (stereo unspecified)	+	–	–	–	·
COc1ccccc1C(=O)c1cc2ccc(O)cc2oc1=O	–	·	–	–	–
O=C(Nc1cccnc1)C1=NN(C2CCS(=O)(=O)C2)C(=O)CC1 (stereo unspecified)	–	–	–	–	–
O=C(OCn1nnc2ccccc2c1=O)c1cc(-c2ccccc2)nc2ccccc12	–	–	–	–	–
COC(=O)C(NC(=O)CNS(=O)(=O)c1ccc(Br)cc1)c1ccccc1 (stereo unspecified)	–	–	–	–	–
CC1(C)CC2CC(C)(CN2C(=S)Nc2ccccc2)C1 (stereo unspecified)	–	·	–	–	–
COc1ccc(N2CCN(C(=S)NC(=O)c3cccs3)CC2)c([N+](=O)[O-])c1	–	3.4	–	–	90
CC(=O)C1=C(C)NC(SCC(=O)c2ccc(Cl)c(Cl)c2)=C(C#N)C1c1ccco1 (stereo unspecified)	+	–	–	–	·
O=C1/C(=C/c2ccncc2)CCC/C1=C\c1ccncc1	+	-3.3	-7	–	–
CCN(CC)c1ccc(/C=C(/C#N)c2nc3ccc(C)cc3[nH]2)c(OC(C)C)c1	+	·	–	–	–
CC(=O)NC(Cc1ccccc1)C(=O)OCC(=O)c1ccc(F)cc1 (stereo unspecified)	–	–	–	–	–
CC(C)CC(=O)Nc1ccccc1-c1nnn(CC(=O)N2CCc3ccccc3C2)n1	–	·	–	–	-3.8
CC(OC(=O)c1ccncc1)C(=O)Nc1ccc([N+](=O)[O-])cc1Cl (stereo unspecified)	–	–	–	–	–
O=C(Nc1ccc(S(=O)(=O)Nc2ncccn2)cc1)c1ccc(N2CCCC2=O)cc1	·	·	–	·	–
Cc1ccccc1Nc1scc(-c2ccc(Cl)cc2)[n+]1-c1ccccc1C	–	–	–	–	–
CN(C)S(=O)(=O)c1ccc(Cl)c(-c2nnc3n2CCCCC3)c1	–	–	–	–	–
Cc1ccc(CN2C(=O)c3ccccc3NC23CCN(Cc2ccccc2)CC3)cc1	+	·	–	–	–
Cc1cc2nc3n(c2cc1C)CC1CC(C(=O)NCc2cccc(C(F)(F)F)c2)N(C)C31 (stereo unspecified)	·	·	–	·	–
COC(=O)NC(=S)Nc1ccc(Oc2ccc(Cl)cc2Cl)c(Cl)c1	–	–	–	–	11
CC1(C)CC(N2CCCC2)=CC(=[N+]2CCCCCC2)C1	–	–	–	–	–
CC(C)C(C)NC(=O)COC(=O)c1cccc(C(=O)OCC(=O)NC(C)C(C)C)n1 (stereo unspecified)	–	–	–	–	–
CN(C)CCCN(C(=O)c1cccs1)c1nc(-c2ccccc2)cs1	+	–	–	–	–
SMILES	Autophagy mod	ROMK mod	Dynein transport	Redox H2O2 prof	KCC2 mod
CC(C)Cn1c(C(C)C)nc([N+](=O)[O-])c1S(=O)(=O)c1ccc(F)cc1	–	·	-3.7	–	·
Cc1ccc(-c2nnc(-c3ccc(NC(=O)Cc4cccs4)cc3)o2)cc1	+	–	–	–	·
CCC1COC(c2cccn2Cc2ccccc2Cl)=N1 (stereo unspecified)	+	·	–	–	–
Cc1cc(C)c(Cn2cnc3ccccc32)c(C)c1	–	–	–	–	–
COc1ccc(S(=O)(=O)N2c3cc(Cl)ccc3Oc3nc4ccccc4nc32)cc1	+	–	–	–	–
O=P(CCCCCCCCCP(=O)(c1ccccc1)c1ccccc1)(c1ccccc1)c1ccccc1	–	-4.7	–	–	-3
CCOC(=O)c1cnc(SC)nc1Oc1cccc(NS(=O)(=O)c2ccc(C)cc2)c1	+	–	–	–	·
COc1cc(C2=NOC(C(=O)NCc3ccc(F)cc3)C2)cc(OC)c1OC (stereo unspecified)	+	·	–	–	–

Screens from PubChem.
